Experimental data from paper PMC6698915 (Cancer chemotherapy and pharmacology, 2015).
Entries after “also recorded” stand apart in the source; their conditions may differ.

Assays:
advanced solid tumors = experiment: Antitumor efficacy; assay type: in vivo, human
Method in brief: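 Open-label single-centre 3+3 trial in advanced solid tumors. Oral PI3K-inhibitor test compound was given at 50, 80 or 100 mg/day continuously. […] Imaging after each even-numbered cycle; best response per RECIST. FFPE tumor PTEN IHC scored 0/1+/2+.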

[1] = Plasma pharmacokinetics of buparlisib, non-compartmental analysis; assay type: in vivo, human; settings: oral; for AUC(0-t) / Cmax / Tmax: human, plasma; for AUC(0-t): AUC0–8 h
Method in brief: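 Patients on either platinum/taxane schedule received the oral PI3K-inhibitor test compound at 50 to 100 mg/day. Plasma was sampled on cycle 1/day 1 at 0, 15, 30 and 60 min and at 2, 3, 4.5, 6 and 8 h, plus day 8 pre-dose (taken as 168 h). Non-compartmental analysis: Cmax and Tmax observed; AUClast by linear trapezoidal rule; terminal rate constant by regression of the log-linear terminal phase.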

[2] = 25 patients measurable by RECIST, both groups
[3] = 50 mg, Group 1, 50 mg, n = 6, cycle 1/day 1, mean
[4] = 50 mg, Group 2, 50 mg, n = 4, cycle 1/day 1, mean
[5] = 80 mg, Group 1, 80 mg, n = 3, cycle 1/day 1, mean
[6] = 80 mg, Group 2, 80 mg, n = 6, cycle 1/day 1, mean
[7] = 100 mg, Group 1, 100 mg, n = 7, cycle 1/day 1, mean
[8] = 100 mg, Group 2, 100 mg, n = 4, cycle 1/day 1, mean

Structure (SMILES): Nc1cc(C(F)(F)F)c(-c2cc(N3CCOCC3)nc(N3CCOCC3)n2)cn1 [buparlisib]
- best response: confirmed partial response (PR) (advanced solid tumors; [2]): four
- best response: progression of disease (advanced solid tumors; [2]): three
- confirmed objective response rate (advanced solid tumors; 25 patients with measurable disease, Groups 1 and 2 (1 CR, 4 PRs; 5/25)): 20%
- patients with reductions in measurable disease of at least 20 % and/or at least six cycles (advanced solid tumors; of patients who completed at least one cycle (18/25)): 72%
- patients with reductions in measurable disease of at least 20 % and/or at least six cycles (advanced solid tumors; of patients who received any study treatment (18/30)): 60%
- duration of disease control (advanced solid tumors; one person, metastatic parotid carcinoma to bone, loss of PTEN expression, Group 2): approximately 20 months
- alkaline phosphatase nadir (advanced solid tumors; same parotid carcinoma patient, baseline 236, normal range 45–129 U/L): 80 U/L
- outcome in patients with loss of PTEN expression (advanced solid tumors; three patients, PTEN IHC score = 0): all derived clinical benefit from treatment; also recorded: experienced objective radiographic tumor reductions or clinical benefit
- AUC(0-t) [1, 3]: 1220 ng·h/mL
- AUC(0-t) [1, 4]: 1520 ng·h/mL
- Cmax [1, 3]: 285 ng/mL
- Cmax [1, 4]: 399 ng/mL
- Tmax [1, 3]: 4.83 h
- Tmax [1, 4]: 2.13 h
- AUC(0-t) [1, 5]: 2550 ng·h/mL
- AUC(0-t) [1, 6]: 1970 ng·h/mL
- Cmax [1, 6]: 555 ng/mL
- Tmax [1, 5]: 3.67 h
- Tmax [1, 6]: 2.08 h
- AUC(0-t) [1, 7]: 3460 ng·h/mL
- AUC(0-t) [1, 8]: 3410 ng·h/mL
- Cmax [1, 7]: 933 ng/mL
- Cmax [1, 8]: 960 ng/mL
- Tmax [1, 7]: 1.71 h
- Tmax [1, 8]: 2.38 h
- plasma exposure to buparlisib versus dose ([1]; 50 to 100 mg, with carboplatin + paclitaxel, Groups 1 and 2): dose-related increases in plasma exposure
